The source made the active and inactive calls.
Tests used:
SGBS = experiment: Upregulation of PPARgamma gene expression in human preadipocyte derived from Simpson-Golabi-Behmel syndrome (SGBS) patient at 25 uM measured for 12 days by qRT-PCR analysis; assay type: functional, cell-based
Outline: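 SGBS cells grown 4 days in biotin/D-pantothenate medium, then differentiated without FBS (apo-transferrin, insulin, T3, hydrocortisol, IBMX, dexamethasone) with 25 μM compound or 0.1 % DMSO added from day 0. After 4 days, switched to maintenance medium without IBMX/dexamethasone, renewed day 8. qPCR on days 0, 4, 8, 12, normalized to TBP (comparative threshold) and to day 0. Minimum three biological replicates in duplicate, mean ± SEM.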

[1] = target: T1, Peroxisome proliferator-activated receptor alpha (Mus musculus) (UniProt P23204); experiment: Agonist activity at PPARalpha in C57BL/6N mouse primary hepatocytes assessed as activation of Cpt1a mRNA expression at 50 uM measured after 18 hrs by qRT-PCR analysis; assay type: cell-based
T1 sequence (whole entry): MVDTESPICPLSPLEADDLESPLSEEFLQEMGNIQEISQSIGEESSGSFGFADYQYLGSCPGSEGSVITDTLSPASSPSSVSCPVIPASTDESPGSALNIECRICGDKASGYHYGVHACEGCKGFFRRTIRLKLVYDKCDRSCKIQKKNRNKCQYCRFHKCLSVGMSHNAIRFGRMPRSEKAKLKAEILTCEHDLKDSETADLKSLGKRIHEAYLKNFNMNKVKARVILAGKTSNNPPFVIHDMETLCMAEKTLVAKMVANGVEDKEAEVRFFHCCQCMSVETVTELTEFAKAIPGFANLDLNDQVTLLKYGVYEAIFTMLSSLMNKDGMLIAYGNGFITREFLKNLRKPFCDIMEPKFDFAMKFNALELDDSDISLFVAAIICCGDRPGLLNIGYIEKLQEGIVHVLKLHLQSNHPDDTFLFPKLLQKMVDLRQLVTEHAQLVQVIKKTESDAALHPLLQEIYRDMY
Outline: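 Treatment for 18 h at 50 μM (or 1 μM for the 1 μM agents), DMSO vehicle. Harvested for qPCR. mRNA normalized to TBP by the comparative threshold method, expressed relative to DMSO control. Two biological replicates run in duplicate, mean ± SEM. Primary hepatocytes came from male C57BL/6N mice aged 7–8 weeks, isolated by portal-vein perfusion and digestion, seeded on collagen I and used on day 2. HuH-7 cells were kept in DMEM with 10% FBS and ITS.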

Q: What does the source list for `CCCCCCCc1cc(CCCCCC(=O)O)no1`?
A: Activity (SGBS): Active; Activity [1]: Active

From ChEMBL document CHEMBL4393735, “Molecular modelling, synthesis, and biological evaluations of a 3,5-disubstituted isoxazole fatty acid analogue as a PPARα-selective agonist” (Bioorg Med Chem, 2019)
